The record followed here is ChEMBL document CHEMBL3603801 (J Med Chem, 2015).

Data set [1] can be described thus: Ratio of drug level in rat brain to plasma at 0.5 mg/kg, iv after 2 hrs. It counts as ADME, organism-based. Particulars: brain and plasma, read-out: BPR. Summed up: (§1)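 Rats given 0.5 mg/kg iv in 10% DMA + 10% Solutol HS15 + 80% saline, or for some compounds 10% DMA + 10% Solutol HS15 + 80% (30% (2-hydroxypropyl)-β-cyclodextrin in saline). Brain:plasma and CSF:plasma ratios taken at 0.5 and 2 h; quantification limit 1.00 ng/mL.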

A short description of data set [2]: Ratio of drug level in rat cerebrospinal fluid to plasma at 0.5 mg/kg, iv after 2 hrs. It counts as ADME, organism-based, CSF/Plasma. Particulars: cerebrospinal fluid and plasma.
Data set [3] can be described thus: Ratio of drug level in rat cerebrospinal fluid to plasma at 0.5 mg/kg, iv after 0.5 hrs. It counts as ADME, organism-based, CSF/Plasma. Particulars: cerebrospinal fluid and plasma. An outline of the steps: as §1
Data set [4] in a line: Ratio of drug level in rat brain to plasma at 0.5 mg/kg, iv after 0.5 hrs. In kind it is ADME, organism-based. Particulars: brain and plasma, read-out: BPR. An outline of the steps: as §1
Data set [5] can be described thus: Volume of distribution at steady state in rat at 0.5 mg/kg, iv. It counts as ADME, organism-based. Particulars: in vivo, read-out: Vdss.
Data set [6] in a line: Apparent permeability across apical to basolateral side of human Caco2 cells. It counts as ADME, cell-based. The settings on record: Caco-2. An outline of the steps:
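Caco-2 monolayer; apparent permeability measured in the apical-to-basolateral direction, with efflux ratio also reported.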

Data set [7] can be described thus: Oral bioavailability in rat. It counts as ADME, organism-based. The settings on record: in vivo.

Take `N#Cc1cc(C#N)cc(-c2cc(-c3ccc(F)cn3)ncn2)c1`: the Kp at 2 h in data set [1] amounted to 8.2; in data set [2], 0.07. Besides, the values for the Kp at 0.5 h in data set [3] and in data set [4] were 0.04 and 5.5, respectively. Also, the Vd in data set [5] amounted to 3.3 L/kg.

On to `N#Cc1cc(Cl)cc(-c2cc(-c3ccccn3)ncn2)c1`, for which the Kp at 2 h in data set [1] came out at 1.9. The Kp at 0.5 h is 0.01 in data set [3] and 1.7 in data set [4]. The Vd in data set [5] stood at 4.4 L/kg.

In the case of `N#Cc1ccc(-c2cc(-c3cc(Cl)cc(C#N)c3)ncn2)nc1`, in data set [1], the Kp at 2 h amounted to 6.7. For the same molecule, the Kp at 0.5 h in data set [3] was determined as 0.01; in data set [4], 4.7. The Vd in data set [5] turned out to be 4.9 L/kg.

As to `Cc1cc(C#N)cc(-c2cc(-n3cccn3)ncn2)c1`, the Kp at 2 h in data set [1] amounted to 1.9; in data set [2], 0.01. Further, the Kp at 0.5 h stood at 0.02 in data set [3] and 1.7 in data set [4]. Also, the Vd in data set [5] came to 2.5 L/kg.

Turning to `N#Cc1cc(Cl)cc(-c2cc(-c3ccc(F)cn3)ncn2)c1`, in data set [1], the Kp at 2 h worked out at 2.7. The Papp A→B in data set [6] is 13 ×10⁻⁶ cm/s. Moreover, the Kp at 0.5 h worked out at 0.01 in data set [3] and 2.9 in data set [4]. The molecule also came in with a bioavailability in data set [7] of 100%. Further, in data set [5], the Vd was determined as 3.7 L/kg.
